ChEMBL document CHEMBL3992520, “Development of the First Two-Pore Domain Potassium Channel TWIK-Related K+ Channel 1-Selective Agonist Possessing in Vivo Antinociceptive Activity” (J Med Chem, 2017)

Legend:
Mus musculus [1] = test: Antinociceptive activity in TREK1 deficient C57Bl/6J mouse assessed as increase in thermal-stimulus induced paw withdrawal latency at 60 mg/kg, sc measured after 30 mins by hot plate method relative to control; assay type: functional
Outline: (§1)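 TREK-1−/− and wild-type C57Bl/6J littermates came from heterozygous crosses, n=7. Dose was 60 mg/kg s.c. The 52 °C hotplate measured paw-lick latency, 30 s cut-off, with baseline from two stable pre-dose latencies.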

Mus musculus [2] = test: Antinociceptive activity in CD1 mouse assessed as increase in thermal-stimulus induced paw withdrawal latency at 3 mg/kg, sc measured after 45 mins by hot plate method relative to control; assay type: functional
Outline: (§2)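 Male CD1 mice (20–25 g), groups of 8, scored blind. After 5 min on a room-temperature plate, mice are placed on a 52 °C hotplate. Latency is the time to licking of fore- or hindpaws or flicking of hindpaws, with a 30 s cut-off. Two consecutive stable baseline latencies are taken, then latency is read 30 and 45 min after s.c. injection. % effect = (post − pre)/pre × 100.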

Mus musculus [3] = test: Antinociceptive activity in CD1 mouse assessed as increase in thermal-stimulus induced paw withdrawal latency at 3 mg/kg, sc measured after 30 mins by hot plate method relative to control; assay type: functional; outline: as §2
Mus musculus [4] = test: Antinociceptive activity in wild-type C57Bl/6J mouse assessed as increase in thermal-stimulus induced paw withdrawal latency at 60 mg/kg, sc measured after 30 mins by hot plate method relative to control; assay type: functional; outline: as §1
Mus musculus [5] = test: Antinociceptive activity in TREK1 deficient C57Bl/6J mouse assessed as increase in thermal-stimulus induced paw withdrawal latency at 60 mg/kg, sc measured after 45 mins by hot plate method relative to control; assay type: functional; outline: as §1
Mus musculus [6] = test: In vivo activation of TREK1 in C57Bl/6J mouse assessed as increase in thermal-stimulus induced paw withdrawal latency at 60 mg/kg, sc measured after 30 mins by hot plate method relative to control; assay type: functional; outline: as §1
Mus musculus [7] = test: In vivo activation of TREK1 in C57Bl/6J mouse assessed as increase in thermal-stimulus induced paw withdrawal latency at 60 mg/kg, sc measured after 45 mins by hot plate method relative to control; assay type: functional; outline: as §1
Mus musculus [8] = test: Antinociceptive activity in wild-type C57Bl/6J mouse assessed as increase in thermal-stimulus induced paw withdrawal latency at 60 mg/kg, sc measured after 45 mins by hot plate method relative to control; assay type: functional; outline: as §1
Mus musculus [9] = test: Antinociceptive activity in CD1 mouse assessed as inhibition of acetic acid-induced writhes at 10 mg/kg, sc pretreated for 15 mins followed by acetic acid challenge measured within 20 mins relative to control; assay type: functional
Outline: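 Male CD1 mice (20-25 g), n=8 per group, dosed at 10 mg/kg s.c. or with vehicle (5% Tween 80 in 0.9% saline). Dosing was 15 min before i.p. 0.6% acetic acid (10 mL/kg). Abdominal writhes were counted for 20 min. Effect = (mean control writhes − mean test writhes)/mean control writhes ×100.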

Mus musculus [10] = test: Antinociceptive activity in CD1 mouse assessed as increase in thermal-stimulus induced paw withdrawal latency at 60 mg/kg, sc measured after 45 mins by hot plate method relative to control; assay type: functional
Outline: (§3)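 Male CD1 mice (20-25 g), n=8 per group, given 60 mg/kg s.c. After 5 min acclimatization on a plate at room temperature, mice were placed on a 52 °C hotplate. Latency to forepaw or hindpaw licking or hindpaw flicking was recorded, with a 30 s cut-off. Latency was taken after two consecutive stable baselines, then 30 and 45 min post-dose. Effect = (postdrug − predrug latency)/predrug latency ×100.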

Mus musculus [11] = test: Antinociceptive activity in CD1 mouse assessed as increase in thermal-stimulus induced paw withdrawal latency at 60 mg/kg, sc measured after 30 mins by hot plate method relative to control; assay type: functional; outline: as §3
[12] = biological target: T1, Potassium channel subfamily K member 2 (Homo sapiens) (UniProt O95069); test: Agonist activity at human TREK1 expressed in HEK293 cells assessed as increase in K+ current at 20 uM measured at +60 mV by whole-cell patch clamp method relative to control; assay type: cell-based
T1 sequence (whole entry): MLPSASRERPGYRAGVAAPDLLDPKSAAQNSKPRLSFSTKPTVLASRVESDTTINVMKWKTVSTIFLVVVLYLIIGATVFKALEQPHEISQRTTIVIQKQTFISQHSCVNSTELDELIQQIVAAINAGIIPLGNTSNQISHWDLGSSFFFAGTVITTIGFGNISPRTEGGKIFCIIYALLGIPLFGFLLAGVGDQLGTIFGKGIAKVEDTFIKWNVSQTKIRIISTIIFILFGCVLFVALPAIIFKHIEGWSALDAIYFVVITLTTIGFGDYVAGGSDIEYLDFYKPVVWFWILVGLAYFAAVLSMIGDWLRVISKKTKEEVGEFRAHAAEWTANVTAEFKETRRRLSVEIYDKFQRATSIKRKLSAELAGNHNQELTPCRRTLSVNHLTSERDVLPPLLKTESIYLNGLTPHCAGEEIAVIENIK
Outline: (§4)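 Human TREK-1 (kcnk2) in pIRES2-eGFP was stably expressed in HEK-293 cells under G418 selection, and cells were used 4–48 h after plating. Bath (mM): 140 NaCl, 10 TEA-Cl, 5 KCl, 3 MgCl2, 1 CaCl2, 10 HEPES, pH 7.4. Pipette (mM): 155 KCl, 3 MgCl2, 5 EGTA, 10 HEPES, pH 7.2. Holding was −80 mV, with a step to −100 mV then a 400 ms ramp to +60 mV every 5 s. Read-out was the ratio Imax/I0 taken from I/V curves. Stocks were 20 mM in DMSO.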

Liver [13] = test: Drug metabolism in rat liver microsomes assessed as (E)-2-cyano-3-(1H-indol-2-yl)acrylic acid formation at 40 mM in presence of NADPH-cofactor measured after 24 hrs by HPLC analysis; assay type: ADME, microsome; settings: 40000 µM
Outline: (§5)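 Incubation mix: rat liver microsomes (20 mg/mL stock), phosphate buffer pH 7.4 and NADPH (40 mM stock). Drug was added from a 40 mM DMSO stock. Samples were vortexed and incubated at 37 °C with stirring.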

[14] = Half life in rat liver microsomes at 40 mM in presence of NADPH-cofactor by HPLC analysis; assay type: ADME, microsome
[15] = biological target: T2, Potassium channel subfamily K member 2 (Bos taurus) (UniProt Q8HY88); test: Agonist activity at TREK1 in bovine AZF cells assessed as increase in K+ current at 40 uM by whole-cell patch clamp method relative to control; assay type: cell-based
T2 sequence (whole entry): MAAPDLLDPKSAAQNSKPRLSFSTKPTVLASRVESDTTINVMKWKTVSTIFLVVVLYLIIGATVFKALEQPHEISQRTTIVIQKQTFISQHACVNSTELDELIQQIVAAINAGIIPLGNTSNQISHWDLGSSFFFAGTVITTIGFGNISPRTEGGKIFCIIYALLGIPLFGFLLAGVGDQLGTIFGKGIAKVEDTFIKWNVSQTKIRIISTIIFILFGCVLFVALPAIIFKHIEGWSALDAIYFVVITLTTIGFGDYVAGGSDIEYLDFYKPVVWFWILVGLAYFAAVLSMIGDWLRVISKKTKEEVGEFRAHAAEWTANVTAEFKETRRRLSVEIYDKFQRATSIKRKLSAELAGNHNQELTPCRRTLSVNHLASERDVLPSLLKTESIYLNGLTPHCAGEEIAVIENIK

Liver [16] = test: Drug level in rat liver microsomes treated with at 40 mM (E)-ethyl 2-cyano-3-(3,4-dihydroxyphenyl)acrylate measured after 24 hrs by HPLC analysis; assay type: ADME, microsome; settings: 40000 µM; outline: as §5
[17] = biological target: T1, Potassium channel subfamily K member 2 (Homo sapiens); test: Agonist activity at human TREK1 expressed in xenopus oocytes assessed as increase in K+ current at 20 uM measured at 0 mV by double microelectrode method relative to control; assay type: cell-based
[18] = biological target: T1, Potassium channel subfamily K member 2 (Homo sapiens); test: Agonist activity at human TREK1 expressed in HEK293 cells assessed as increase in K+ current at 100 uM measured at +60 mV by whole-cell patch clamp method relative to control; assay type: cell-based; outline: as §4

Work on `CN1CC[C@]23c4c5ccc(O)c4O[C@H]2[C@@H](O)C=C[C@H]3[C@H]1C5` [MORPHINE] yielded an Activity (Mus musculus [1]) of 86.7%, an Activity (Mus musculus [2]) of 159.7% and an Activity (Mus musculus [3]) of 185%. It also gave an Activity (Mus musculus [4]) of 98.6%, an Activity (Mus musculus [5]) of 94.6% and an Activity (Mus musculus [6]) of 12.6%. The Activity (Mus musculus [7]) was 24.3% and the Activity (Mus musculus [8]) was 124.5%.
Compound `CCOC(=O)/C(C#N)=C/c1cc2ccccc2[nH]1` has an inhibition in vivo at 10 mg/kg (Mus musculus [9]) of 88.4%, an Activity (Mus musculus [10]) of 32.7% and an Activity (Mus musculus [11]) of 33.3%. The fold change (FC) [12] was 4.71, the Drug metabolism (Liver [13]) was “Metabolite_Detected” and the half-life [14] was less than 4 min.
`O=C(O)/C=C/c1ccc(O)c(O)c1` gave a fold change (FC) [15] of 1.
For `N#C/C(=C\c1ccc(O)c(O)c1)C(=O)O`, the Activity (Mus musculus [10]) was 59.4%, the Drug metabolism (Liver [16]) was “Metabolite_Detected” and the Activity (Mus musculus [11]) was 21.4%. It also gave a fold change (FC) [17] of 1.23 and a fold change (FC) [18] of 1.5.
